Measurements taken from ChEMBL document CHEMBL1145176, “Somatostatin receptor 1 selective analogues: 2. N(alpha)-Methylated scan” (J Med Chem, 2005).
Several values for one entry are separate records, joined by “and”; a condition that tells them apart may be missing. Equal entries are not always repeated. Positions of bridges follow the written chain, without caps; N, C: chain ends. Non-standard residues stand in square brackets, D forms with d. Residues, ends and D or L forms follow the SMILES beside them. NMePhe(4-CH2NHiPr) = CN[C@@H](Cc1ccc(CNC(C)C)cc1)C(=O)O

Key:
CHO-K1 [1] = test: Concentration for inhibition of forskolin-stimulated cAMP accumulation in CCL39 cells; format: functional, cell-based, Cricetulus griseus
Method in brief: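 CCL39 cells stably expressing human sst1, seeded in poly-D-lysine-coated 96-well plates at 2 × 10^4 cells/well, grown 24 h. Preincubated 30 min at 37 °C in medium with 0.5 mM IBMX, then 30 min at 37 °C with 0.5 mM IBMX, 7.5 µM forskolin and varying peptide concentrations. Lysed; cAMP measured by scintillation proximity assay. Three independent experiments in triplicate; EC50 from concentration-response curves.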

[2] = target: Somatostatin receptor type 2 (Homo sapiens, UniProt P30874); test: Inhibition of [Leu8,D-Trp22,125I-Tyr25]SRIF-28 binding to human somatostatin receptor type 2
[3] = target: Somatostatin receptor type 3 (Homo sapiens, UniProt P32745); test: Inhibition of [Leu8,D-Trp22,125I-Tyr25]SRIF-28 binding to human somatostatin receptor type 3
[4] = target: Somatostatin receptor type 1 (Homo sapiens, UniProt P30872); test: Inhibition of [Leu8,D-Trp22,125I-Tyr25]SRIF-28 binding to human somatostatin receptor type 1
[5] = target: Somatostatin receptor type 5 (Homo sapiens, UniProt P35346); test: Inhibition of [Leu8,D-Trp22,125I-Tyr25]SRIF-28 binding to human somatostatin receptor type 5
[6] = target: Somatostatin receptor type 4 (Homo sapiens, UniProt P31391); test: Inhibition of [Leu8,D-Trp22,125I-Tyr25]SRIF-28 binding to human somatostatin receptor type 4
CHO-K1 [7] = test: Inhibition of forskolin-stimulated cAMP accumulation in CCL39 cells; format: functional, Cricetulus griseus
Method in brief: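 CCL39 cells stably expressing human sst1 were seeded at 2 × 10^4 cells/well on poly-D-lysine plates and grown 24 h. Cells were preincubated 30 min at 37 °C with 0.5 mM IBMX, then exposed 30 min at 37 °C to IBMX ± 7.5 µM forskolin plus graded compound concentrations. Lysate cAMP was read by scintillation proximity assay and expressed as % forskolin-stimulated level. EC50 came from three independent experiments in triplicate, with SRIF-28 as positive control.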

Sequence of Somatostatin receptor type 3 (P32745 whole entry): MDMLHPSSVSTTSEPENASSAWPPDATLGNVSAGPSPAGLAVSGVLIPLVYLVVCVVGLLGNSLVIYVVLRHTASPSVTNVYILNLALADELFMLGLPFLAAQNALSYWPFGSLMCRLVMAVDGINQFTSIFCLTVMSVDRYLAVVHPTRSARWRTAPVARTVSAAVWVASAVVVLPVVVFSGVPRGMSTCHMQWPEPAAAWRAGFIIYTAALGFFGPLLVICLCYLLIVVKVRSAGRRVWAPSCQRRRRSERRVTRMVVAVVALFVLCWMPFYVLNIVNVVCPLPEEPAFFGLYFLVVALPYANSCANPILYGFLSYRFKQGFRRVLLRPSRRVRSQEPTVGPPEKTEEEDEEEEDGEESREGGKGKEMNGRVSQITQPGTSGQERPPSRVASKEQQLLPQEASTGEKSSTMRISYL
Sequence of Somatostatin receptor type 1 (P30872 whole entry): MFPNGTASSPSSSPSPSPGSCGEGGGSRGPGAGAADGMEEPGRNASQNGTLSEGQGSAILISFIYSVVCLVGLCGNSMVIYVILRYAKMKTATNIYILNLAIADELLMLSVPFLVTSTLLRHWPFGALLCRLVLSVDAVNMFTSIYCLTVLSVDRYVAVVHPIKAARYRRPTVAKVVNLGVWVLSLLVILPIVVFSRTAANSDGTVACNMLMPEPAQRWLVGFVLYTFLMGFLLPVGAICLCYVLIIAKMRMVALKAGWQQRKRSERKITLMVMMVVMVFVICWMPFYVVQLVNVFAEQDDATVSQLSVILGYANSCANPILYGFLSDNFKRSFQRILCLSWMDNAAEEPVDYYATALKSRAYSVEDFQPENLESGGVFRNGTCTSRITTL
Sequence of Somatostatin receptor type 2 (P30874 whole entry): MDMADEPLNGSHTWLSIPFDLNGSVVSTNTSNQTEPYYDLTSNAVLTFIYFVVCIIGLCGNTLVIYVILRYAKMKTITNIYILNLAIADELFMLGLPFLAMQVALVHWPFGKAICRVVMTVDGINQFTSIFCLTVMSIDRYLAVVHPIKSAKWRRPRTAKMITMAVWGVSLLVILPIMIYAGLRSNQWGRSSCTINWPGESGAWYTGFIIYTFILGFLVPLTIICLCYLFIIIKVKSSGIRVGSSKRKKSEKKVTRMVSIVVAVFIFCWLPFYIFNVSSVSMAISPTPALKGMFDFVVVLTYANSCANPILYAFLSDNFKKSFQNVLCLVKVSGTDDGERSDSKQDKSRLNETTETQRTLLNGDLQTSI
Sequence of Somatostatin receptor type 5 (P35346 whole entry): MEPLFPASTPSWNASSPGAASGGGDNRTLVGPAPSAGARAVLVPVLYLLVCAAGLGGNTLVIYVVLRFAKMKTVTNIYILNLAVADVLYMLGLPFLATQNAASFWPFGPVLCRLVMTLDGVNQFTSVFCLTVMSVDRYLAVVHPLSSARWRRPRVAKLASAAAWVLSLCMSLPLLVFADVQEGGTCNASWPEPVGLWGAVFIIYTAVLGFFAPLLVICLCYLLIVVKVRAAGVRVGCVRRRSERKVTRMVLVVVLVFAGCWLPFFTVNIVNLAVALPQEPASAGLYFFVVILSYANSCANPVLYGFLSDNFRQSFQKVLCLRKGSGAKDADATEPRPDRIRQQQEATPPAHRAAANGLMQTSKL
Sequence of Somatostatin receptor type 4 (P31391 whole entry): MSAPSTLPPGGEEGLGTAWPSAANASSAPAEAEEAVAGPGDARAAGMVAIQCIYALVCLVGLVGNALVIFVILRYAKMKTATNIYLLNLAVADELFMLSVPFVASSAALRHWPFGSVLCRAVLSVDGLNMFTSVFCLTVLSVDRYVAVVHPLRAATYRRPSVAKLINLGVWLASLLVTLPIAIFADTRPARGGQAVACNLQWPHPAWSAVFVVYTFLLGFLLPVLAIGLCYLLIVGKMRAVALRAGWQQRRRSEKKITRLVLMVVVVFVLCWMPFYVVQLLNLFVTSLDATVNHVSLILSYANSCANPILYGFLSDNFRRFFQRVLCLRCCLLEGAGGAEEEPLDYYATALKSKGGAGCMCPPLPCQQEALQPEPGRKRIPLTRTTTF

IC50 [2] [µM] | IC50 [3] [µM] | IC50 [4] [µM] | IC50 [5] [µM] | IC50 [6] [µM] | SMILES | EC50 (CHO-K1 [1]) | Inhibition (CHO-K1 [7])
– | – | – | – | – | CSCC[C@H](NC(=O)[C@H](C)NC(=O)[C@@H]1CCCN1C(=O)[C@H](CC(N)=O)NC(=O)[C@H](CO)NC(=O)[C@H](CC(N)=O)NC(=O)[C@H](C)NC(=O)[C@@H](N)CO)C(=O)N[C@@H](C)C(=O)N1CCC[C@H]1C(=O)N[C@@H](CCCNC(=N)N)C(=O)N[C@@H](CCC(=O)O)C(=O)N[C@@H](CCCNC(=N)N)C(=O)N[C@@H](CCCCN)C(=O)N[C@@H](C)C(=O)NCC(=O)N[C@H]1CSSC[C@@H](C(=O)O)NC(=O)[C@H](CO)NC(=O)[C@H]([C@@H](C)O)NC(=O)[C@H](Cc2ccccc2)NC(=O)[C@H]([C@@H](C)O)NC(=O)[C@H](CCCCN)NC(=O)[C@H](Cc2c[nH]c3ccccc23)NC(=O)[C@H](Cc2ccccc2)NC(=O)[C@H](Cc2ccccc2)NC(=O)[C@H](CC(N)=O)NC(=O)[C@H](CCCCN)NC1=O [listing 1 of 2 here] | 0.00018 µM and 0.00077 µM | –
> 1 | > 1 | 0.176 | > 1 | 0.417 | CC(C)NCc1ccc(C[C@@H]2NC(=O)[C@@H](Cc3ccc4ccccc4c3)NC(=O)[C@H](Cc3ccccc3)NC(=O)[C@H](Cc3ccccc3)NC(=O)[C@H](CCCCN)NC(=O)[C@@H](N)CSSC[C@@H](C(=O)O)NC(=O)[C@H](CO)NC(=O)[C@H]([C@@H](C)O)N(C)C(=O)[C@H](Cc3ccccc3)NC(=O)[C@H]([C@@H](C)O)NC2=O)cc1 | – | –
> 1 | > 1 | 0.535 | > 1 | > 1 | CC(C)NCc1ccc(C[C@@H]2NC(=O)[C@@H](Cc3ccc4ccccc4c3)NC(=O)[C@H](Cc3ccccc3)NC(=O)[C@H](Cc3ccccc3)NC(=O)[C@H](CCCCN)N(C)C(=O)[C@@H](N)CSSC[C@@H](C(=O)O)NC(=O)[C@H](CO)NC(=O)[C@H]([C@@H](C)O)NC(=O)[C@H](Cc3ccccc3)NC(=O)[C@H]([C@@H](C)O)NC2=O)cc1 | – | –
> 1 | > 1 | > 1 | > 1 | > 1 | CC(C)NCc1ccc(C[C@@H]2NC(=O)[C@@H](Cc3ccc4ccccc4c3)NC(=O)[C@H](Cc3ccccc3)NC(=O)[C@H](Cc3ccccc3)NC(=O)[C@H](CCCCN)NC(=O)[C@@H](N)CSSC[C@@H](C(=O)O)NC(=O)[C@H](CO)NC(=O)[C@H]([C@@H](C)O)NC(=O)[C@H](Cc3ccccc3)NC(=O)[C@H]([C@@H](C)O)N(C)C2=O)cc1 | – | –
> 1 | 1.03 | 0.01 | > 1 | 0.226 | CC(C)NCc1ccc(C[C@H]2C(=O)N[C@@H]([C@@H](C)O)C(=O)N[C@@H](Cc3ccccc3)C(=O)N[C@@H]([C@@H](C)O)C(=O)N[C@@H](CO)C(=O)N[C@H](C(=O)O)CSSC[C@H](N)C(=O)N[C@@H](CCCCN)C(=O)N[C@@H](Cc3ccccc3)C(=O)N[C@@H](Cc3ccccc3)C(=O)N[C@H](Cc3c[nH]c4ccccc34)C(=O)N2C)cc1 (H-CKFF[dW][NMePhe(4-CH2NHiPr)]TFTSC-OH; disulfide 1-11) | – | –
> 1 | > 1 | 0.113 | > 1 | > 1 | CN[C@H]1CSSC[C@@H](C(=O)O)NC(=O)[C@H](CO)NC(=O)[C@H]([C@@H](C)O)NC(=O)[C@H](Cc2ccccc2)NC(=O)[C@H]([C@@H](C)O)NC(=O)[C@H](Cc2ccc(CNC(C)C)cc2)NC(=O)[C@@H](Cc2ccc3ccccc3c2)NC(=O)[C@H](Cc2ccccc2)NC(=O)[C@H](Cc2ccccc2)NC(=O)[C@H](CCCCN)NC1=O | – | –
> 1 | > 1 | > 1 | > 1 | > 1 | CC(C)NCc1ccc(C[C@@H]2NC(=O)[C@@H](Cc3ccc4ccccc4c3)NC(=O)[C@H](Cc3ccccc3)N(C)C(=O)[C@H](Cc3ccccc3)NC(=O)[C@H](CCCCN)NC(=O)[C@@H](N)CSSC[C@@H](C(=O)O)NC(=O)[C@H](CO)NC(=O)[C@H]([C@@H](C)O)NC(=O)[C@H](Cc3ccccc3)NC(=O)[C@H]([C@@H](C)O)NC2=O)cc1 | – | –
> 1 | > 1 | 0.075 | > 1 | > 1 | CC(C)NCc1ccc(C[C@@H]2NC(=O)[C@@H](Cc3c[nH]c4ccccc34)NC(=O)[C@H](Cc3ccccc3)NC(=O)[C@H](Cc3ccccc3)NC(=O)[C@H](CCCCN)NC(=O)[C@@H](N)CSSC[C@@H](C(=O)O)NC(=O)[C@H](CO)NC(=O)[C@H]([C@@H](C)O)N(C)C(=O)[C@H](Cc3ccccc3)NC(=O)[C@H]([C@@H](C)O)NC2=O)cc1 | – | –
– | – | – | – | – | CSCC[C@H](NC(=O)[C@H](C)NC(=O)[C@@H]1CCCN1C(=O)[C@H](CC(N)=O)NC(=O)[C@H](CO)NC(=O)[C@H](CC(N)=O)NC(=O)[C@H](C)NC(=O)[C@@H](N)CO)C(=O)N[C@@H](C)C(=O)N1CCC[C@H]1C(=O)N[C@@H](CCCNC(=N)N)C(=O)N[C@@H](CCC(=O)O)C(=O)N[C@@H](CCCNC(=N)N)C(=O)N[C@@H](CCCCN)C(=O)N[C@@H](C)C(=O)NCC(=O)N[C@H]1CSSC[C@@H](C(=O)O)NC(=O)[C@H](CO)NC(=O)[C@H]([C@@H](C)O)NC(=O)[C@H](Cc2ccccc2)NC(=O)[C@H]([C@@H](C)O)NC(=O)[C@H](CCCCN)NC(=O)[C@H](Cc2c[nH]c3ccccc23)NC(=O)[C@H](Cc2ccccc2)NC(=O)[C@H](Cc2ccccc2)NC(=O)[C@H](CC(N)=O)NC(=O)[C@H](CCCCN)NC1=O [listing 2 of 2 here] | – | >81% and >49%
> 1 | > 1 | 0.014 | > 1 | > 1 | CN[C@H]1CSSC[C@@H](C(=O)O)NC(=O)[C@H](CO)NC(=O)[C@H]([C@@H](C)O)NC(=O)[C@H](Cc2ccccc2)NC(=O)[C@H]([C@@H](C)O)NC(=O)[C@H](Cc2ccc(CNC(C)C)cc2)NC(=O)[C@@H](Cc2c[nH]c3ccccc23)NC(=O)[C@H](Cc2ccccc2)NC(=O)[C@H](Cc2ccccc2)NC(=O)[C@H](CCCCN)NC1=O | – | –
> 1 | > 1 | 0.03 | 0.803 | > 1 | CC(C)NCc1ccc(C[C@@H]2NC(=O)[C@@H](Cc3c[nH]c4ccccc34)NC(=O)[C@H](Cc3ccccc3)NC(=O)[C@H](Cc3ccccc3)NC(=O)[C@H](CCCCN)NC(=O)[C@@H](N)CSSC[C@@H](C(=O)N[C@@H](CCCCN)C(=O)N[C@@H](CCCCN)C(=O)N[C@@H](CCCCN)C(=O)O)N(C)C(=O)[C@H](CO)NC(=O)[C@H]([C@@H](C)O)NC(=O)[C@H](Cc3ccccc3)NC(=O)[C@H]([C@@H](C)O)NC2=O)cc1 | – | –
> 1 | > 1 | 0.0033 | > 1 | 0.562 | CC(C)NCc1ccc(C[C@@H]2NC(=O)[C@H](N(C)C(=O)c3ccc4ccccc4c3)NC(=O)[C@H](Cc3ccccc3)NC(=O)[C@H](Cc3ccccc3)NC(=O)[C@H](CCCCN)NC(=O)[C@@H](N)CSSC[C@@H](C(=O)O)NC(=O)[C@H](CO)NC(=O)[C@H]([C@@H](C)O)NC(=O)[C@H](Cc3ccc(O)cc3)NC(=O)[C@H]([C@@H](C)O)NC2=O)cc1 | – | –
> 1 | > 1 | 0.035 | > 1 | > 1 | CC(C)NCc1ccc(C[C@@H]2NC(=O)[C@@H](Cc3c[nH]c4ccccc34)NC(=O)[C@H](Cc3ccccc3)NC(=O)[C@H](Cc3ccccc3)NC(=O)[C@H](CCCCN)NC(=O)[C@@H](N)CSSC[C@@H](C(=O)N[C@@H](CCCCN)C(=O)O)N(C)C(=O)[C@H](CO)NC(=O)[C@H]([C@@H](C)O)NC(=O)[C@H](Cc3ccccc3)NC(=O)[C@H]([C@@H](C)O)NC2=O)cc1 | – | –
> 1 | > 1 | 0.255 | > 1 | > 1 | CC(C)NCc1ccc(C[C@@H]2NC(=O)[C@@H](Cc3ccc4ccccc4c3)NC(=O)[C@H](Cc3ccccc3)NC(=O)[C@H](Cc3ccccc3)NC(=O)[C@H](CCCCN)NC(=O)[C@@H](N)CSSC[C@@H](C(=O)N[C@@H](CCCCN)C(=O)O)N(C)C(=O)[C@H](CO)NC(=O)[C@H]([C@@H](C)O)NC(=O)[C@H](Cc3ccccc3)NC(=O)[C@H]([C@@H](C)O)NC2=O)cc1 | – | –
> 1 | > 1 | 0.053 | 0.682 | > 1 | CC(C)NCc1ccc(C[C@@H]2NC(=O)[C@@H](Cc3c[nH]c4ccccc34)NC(=O)[C@H](Cc3ccccc3)NC(=O)[C@H](Cc3ccccc3)NC(=O)[C@H](CCCCN)NC(=O)[C@@H](N)CSSC[C@@H](C(=O)N[C@@H](CCCCN)C(=O)N[C@@H](CCCCN)C(=O)O)NC(=O)[C@H](CO)N(C)C(=O)[C@H]([C@@H](C)O)NC(=O)[C@H](Cc3ccccc3)NC(=O)[C@H]([C@@H](C)O)NC2=O)cc1 | – | –
